Compound activity deposited in PubChem by several laboratories.
DDE Tn7 FP inh: inhibitors of Tn7 peptide binding to fibrin DD(E), primary screen, biochemical, fluorescence polarization, human fibrin, Tn7 probe; Fibrinogen beta chain (Homo sapiens), P02675; FP displacement of FITC-Tn7 peptide from fibrin DD(E); 0% = median of compound wells per plate; inhibition, % at 8.3 µM; actives 0.13% (n = 370,000); AID 720508, 2013;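 active means inhibition above the mean of compounds falling within the control limits plus 3 SD of them, cut at about 14% in these data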;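 further: 0% = plate median of compound wells and 100% = 10 µM Aha-Tn7 peptide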
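assay system = human clot-derived fibrin DD(E) complex | quantity = Fibrin-DD(E) at 2 µM final | timing = 10 min preincubation, 3 h with tracer, room temperature | signal = fluorescence polarization | measure = percent inhibition | benchmarks = high control wells with 10 µM unlabelled Aha-Tn7 peptide (full inhibition) | replicates = singlicate testing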
DDE Tn6 FP inh: inhibitors of Tn6 peptide binding to fibrin DD(E), primary screen, biochemical, fluorescence polarization, human fibrin, Tn6 probe | actives 0.21% (n = 370,000) | inhibition, % at 8.3 µM | Fibrinogen beta chain (Homo sapiens), P02675 | Fibrin DD(E) TRITC-Tn6 fluorescence polarization displacement;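 active means inhibition above a per-campaign cutoff: mean of compounds within control limits plus 3 SD, cut at about 15% in these data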;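 further: 0% = median of all compound wells on the plate and 100% = blocking peptide control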
aDG glyco up: activators of alpha-DG glycosylation, primary screen, uHTS, Pro5-aDG cells, AlphaScreen; alpha-DG glycosylation AlphaScreen (IIH6); 0% Pro5, 100% B10-LARGE cell signal; activation, % at 10 µM; actives 0.22% (n = 360,000);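 active means activation of at least 8% versus controls, or a plate z-score of at least 8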;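 further: Pro5 are CHO cells carrying HIG-tagged alpha-DG that lacks glycosylation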
NRP1-CendR mod: modulators of CendR peptide binding to NRP-1, primary screen, biochemical, fluorescence polarization, uHTS | Neuropilin-1 (Homo sapiens), O14786 | FAM-RPARPAR peptide binding to NRP-1 | inhibition, % at 25 µM | actives 0.85% (n = 360,000) | AID 602438, 2012;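 active means inhibition or corrected inhibition above about 18%, plus a signal ratio from 0.5 to 1.5, limit read from the data, passing the limit was not always enough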
Target sequence (O14786 whole entry, looked up): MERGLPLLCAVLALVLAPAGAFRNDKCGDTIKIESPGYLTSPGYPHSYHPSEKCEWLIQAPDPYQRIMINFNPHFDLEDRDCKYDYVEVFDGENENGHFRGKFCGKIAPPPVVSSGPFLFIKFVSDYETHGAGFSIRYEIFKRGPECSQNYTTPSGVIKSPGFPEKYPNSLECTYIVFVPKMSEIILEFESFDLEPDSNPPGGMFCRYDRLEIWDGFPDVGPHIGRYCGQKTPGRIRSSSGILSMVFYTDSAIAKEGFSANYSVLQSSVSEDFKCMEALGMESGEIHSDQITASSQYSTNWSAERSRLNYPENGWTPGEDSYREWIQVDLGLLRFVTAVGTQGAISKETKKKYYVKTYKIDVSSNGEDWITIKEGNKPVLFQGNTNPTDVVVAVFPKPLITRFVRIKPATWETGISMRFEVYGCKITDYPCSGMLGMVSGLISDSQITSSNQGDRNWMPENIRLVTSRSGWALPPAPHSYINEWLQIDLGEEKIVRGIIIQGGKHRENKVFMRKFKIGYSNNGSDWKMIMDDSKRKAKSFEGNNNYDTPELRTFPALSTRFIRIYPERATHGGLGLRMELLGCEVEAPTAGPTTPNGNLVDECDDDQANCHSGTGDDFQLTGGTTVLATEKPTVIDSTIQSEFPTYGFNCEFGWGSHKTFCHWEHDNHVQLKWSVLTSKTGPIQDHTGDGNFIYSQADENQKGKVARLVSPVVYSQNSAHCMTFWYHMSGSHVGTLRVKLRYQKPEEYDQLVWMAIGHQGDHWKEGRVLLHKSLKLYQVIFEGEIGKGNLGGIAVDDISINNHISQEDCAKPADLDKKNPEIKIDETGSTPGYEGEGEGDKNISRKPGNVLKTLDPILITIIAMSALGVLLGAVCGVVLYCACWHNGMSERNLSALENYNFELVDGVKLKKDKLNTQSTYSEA
DDE Tn6 FP ctr: counter-screen hit for Tn6 peptide-fibrin DD(E) binding disruption; shares compounds with DDE Tn6 FP inh; TRITC-Tn6 fluorescence polarization displacement; 0% = median of compound wells, not DMSO; inhibition, % at 8.3 µM; actives 2% (n = 680); AID 720621;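 active means inhibition above the mean of test compounds lying between the control limits plus 3 SD of those, cut at about 14% in these data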;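 further: 0% = median of compound wells and 100% = wells with Aha-Tn7 blocking peptide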
Tn6 DDE conf: inhibitors of Tn6 peptide binding to fibrin DD(E), confirmation, biochemical, fluorescence polarization, human fibrin, Tn6 probe; shares compounds with DDE Tn6 FP inh; FP displacement of TRITC-Tn6 peptide from DD(E); 0% = per-plate median of test wells; inhibition, % at 8.3 µM; actives 10% (n = 680); AID 720631, 2013;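 active means inhibition above the mean of compounds lying within the control limits plus 3 SD, cut at about 16% in these data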;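 further: 100% = high control wells holding a competing inhibitor peptide at 10 µM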
An asterisk follows results filed as active; nt = not tested or not shown; + = active, no number. A selection: hits, their analogues and other compounds. The true share with any hit is near 1.3%.

SMILES	DDE Tn7 FP inh	DDE Tn6 FP inh	aDG glyco up	NRP1-CendR mod	DDE Tn6 FP ctr	Tn6 DDE conf
COc1c(C=O)cc2c3c1CCCN3CCC2	2	-8	0	-7	nt	nt
COc1ccc(NC(=O)COC(=O)CNC(=O)C2CCCCC2)cc1OC	2	-6	0	-7	nt	nt
COC(=O)[C@]12C[C@H](CC(=O)N3CCN(C(=O)c4ccco4)CC3)C(=O)N(CCC3=CCCCC3)C1=C[C@H](COCc1ccccc1)O[C@@H]2C	-4	-9	nt	nt	nt	nt
Cc1ccc2c(c1)N(Cc1ccccn1)C(=O)C(C)O2 (configuration not stated)	5	17*	0	4	-5	-9
CCC(=O)N(c1nnc(SC(C)C(=O)Nc2ccc(N3CCOCC3)cc2)s1)C1CC1 (configuration not stated)	3	-6	0	5	nt	nt
Cc1c(C(=O)Nc2ccc(Oc3ccccc3)cc2)sc2nc3n(c(=O)c12)CCC3	-2	-6	3	7	nt	nt
O=C(c1ccccc1OCc1ccccc1)N(Cc1ccccn1)CC1CCCO1 (configuration not stated)	0	2	nt	nt	nt	nt
Cc1cccc(-c2cccc3c4c([nH]c23)[C@@H]2C[C@H](N(C)C(=O)c3ccccc3F)[C@H]([C@H](C)O)CN2CC4)c1	-4	0	nt	nt	nt	nt
C[n+]1c(-c2ccccc2)cc2c(=Cc3ccccc3)c3ccccc3n21	-3	17*	1	-1	3	1
COCc1cn(-c2ccc3c(c2)[C@]2(CC(=O)N(C)C2c2ccccc2)C(=O)N3CC(C)C)nn1 (some centres not stated)	-3	0	nt	nt	nt	nt
CC(C)(C)OC(=O)C[C@H]1C/C=C\C[C@@H](CC(=O)N[C@H](CO)Cc2ccccc2)C(=O)NC[C@H](c2ccccc2)OC1=O	-1	1	0	3	nt	nt
COc1ccc(CN2CCNC(=O)C2CC(=O)NCCCn2cccn2)cc1C (configuration not stated)	-4	-1	0	3	nt	nt
COc1ccc(CC(=O)N2CCN(C(=O)c3ccc4nc(C)n(C5CCCC5)c4c3)CC2)cc1	0	1	nt	nt	nt	nt
CCCCNC(=O)C1(C)CCN1C(=O)c1cc(C)n(C(C)(C)C)n1 (configuration not stated)	6	-1	0	3	nt	nt
O=C(Nc1nnc(CCN2CCCCC2)s1)C1CCCCC1	-4	9	0	7	nt	nt
CC1(C)Cc2c(C#N)c(NCC3CCCO3)nc(-c3ccco3)c2CO1 (configuration not stated)	0	-1	0	-24	nt	nt
Cc1ccc2[nH]c(=O)c(-c3noc(C(C)C)n3)cc2c1	-2	17*	0	0	-1	-5
CCN1CC2=C(OC(N)=C(C#N)C2c2ccccc2)/C(=C\c2ccccc2)C1 (configuration not stated)	-1	25*	0	-3	12	7
COc1ccccc1NS(=O)(=O)c1cc(NC(C)=O)ccc1N1CCCCC1	4	-11	0	6	nt	nt
COc1ccc(NC(=O)C(=O)N/N=C/c2cccnc2)c(OC)c1	8	16*	1	3	2	-3
CCOC(=O)c1ccc(-c2ccc(/C=C(\C#N)C(=O)NCC3CCCO3)o2)cc1 (configuration not stated)	6	18*	1	-45	-5	-9
COc1ccc(CNc2ncnc3cc(Cl)ccc23)cc1OC	3	16*	3	-5	-9	-6
O=c1[nH]c(=S)[nH]c2c1[C@H](CCc1cccc(Cl)c1)O[C@H](C1CC1)C2	-5	-7	0	-10	nt	nt
COc1cc(CNC2CCCCCCC2)cc(Cl)c1OC	7	17*	0	6	-4	-6
Cc1ccc2nc(-c3ccc(Cl)cc3)c(Cc3ccccn3)n2c1	-2	-2	0	10	nt	nt
SMILES	DDE Tn7 FP inh	DDE Tn6 FP inh	aDG glyco up	NRP1-CendR mod	DDE Tn6 FP ctr	Tn6 DDE conf
COc1ccc(OCC(=O)Nc2cc3c(cc2C(=O)O)OCCCO3)cc1	7	17*	0	7	5	1
CC(NC(=O)Nc1ccc(O)cc1)(C(F)(F)F)C(F)(F)F	-1	29*	0	8	-6	-7
CCOc1ccc(CCNC(=O)c2cc3sccc3n2Cc2cccc(C)c2)cc1OCC	7	-6	nt	nt	nt	nt
O=C(Nc1ccccc1F)Oc1cccc(OC(=O)Nc2ccccc2F)c1	0	15*	0	-6	-1	0
CCN1/C(=C/C=C/c2oc3ccc(-c4ccccc4)cc3[n+]2CC)Oc2ccc(-c3ccccc3)cc21	-6	+	0	135	53*	93*
COC(=O)c1ccccc1-c1c2ccc(=N)cc-2oc2cc(N)ccc12	5	+	0	145	53*	93*
CNc1ccc(/C=C2\CSc3ccccc3C2=O)cc1[N+](=O)[O-]	-2	19*	0	18	4	5
CCN(CC)c1ccc(/C=N/n2nnnc2N)c(O)c1	1	18*	0	-29	3	3
O=S(=O)(c1ccccc1)c1cnn(-c2ccccc2)c1-c1ccc(Cl)cc1	4	16*	0	7	3	-6
COc1ccc2c(c1)[n+](=O)c(C(C)=O)c(C)n2[O-]	-10	3	0	-1	nt	nt
CCCCCCCC(=O)N[C@H]1CC[C@@]23CCCN2C(=O)CCC[C@H]3[C@H]1C	-6	0	nt	nt	nt	nt
COc1cc(NC(=O)Nc2nc(C(N)CCc3ccccc3)cs2)cc(OC)c1OC (configuration not stated)	1	-7	1	-2	nt	nt
CCCS(=O)(=O)NC(=O)C1(C)CCCN(C(=O)c2ccc(F)cc2Cl)C1 (configuration not stated)	nt	nt	0	3	nt	nt
Cc1nn(-c2ccc(F)cc2)c2c1cc(C#N)c1nc3ccccc3n12	-1	16*	0	6	0	-1
CNc1ccc2ncc(-c3cccc(C(=O)N(C)C)c3)n2n1	3	-9	1	6	nt	nt
